According to article PMC9623456 (RSC Advances, 2022):
Values after ≈ are worked out from the molar mass of the structure shown.

How the values were obtained:
[1] = tested on: mouse embryo cell lines 3T3-L1; experiment: MTT assay; type: cell-based; conditions: for IC50: Mus musculus, 3T3-L1, read-out: 3T3-L1 IC50
Method in brief: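 MTT metabolic-activity assay in mouse embryo 3T3-L1 cells exposed to a range of test-compound concentrations. Percent viability was calculated by formula and plotted against concentration in μg ml−1. IC50 was taken from the dose–response curve as the concentration giving 50% growth suppression.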

3T3-L1 cells = experiment: Scratch wound assay; type: cell-based, mouse; conditions: 3T3-L1, 24 hours
Method in brief: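 Scratch assay: 3T3-L1 cells were grown to confluence, then wounded with a pipette tip and treated with test compounds. Wound width was measured at the time of scratching and again after 24 h.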

mice = experiment: Acute oral toxicity study; type: in vivo
Method in brief: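 OECD 420 fixed-dose procedure in mice. Animals were dosed orally in stepwise groups at fixed doses of 5, 50, 300 and 2000 mg kg−1. Further groups received higher or lower fixed doses depending on the presence or absence of toxicity or death. Read-outs were clinical signs of toxicity and mortality.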

diabetic rats = experiment: Full thickness excision wound model in STZ-nicotinamide diabetic rats; type: in vivo, Wistar male albino rats
[2] = molecular target: HIF-1α prolyl hydroxylase-2 (PHD2); conditions: PHD2 inhibition; cited from earlier work
[3] = Phase 2 trial; cited from earlier work

Molecule: Hyaluronic acid [reference compound]
- 3T3-L1 IC50 ([1]; MTT assay, 3T3-L1): 112.59 µg/mL

Molecule: c1ccc(-c2cc(-c3ccccc3)n(Cn3ccnc3)n2)cc1 [CI, 1-(Imidazol-1-ylmethyl) −3,5-diphenylpyrazole]
- IC50 [1]: 107 µg/mL (≈ 355 µM)
- Activity compared to the positive control hyaluronic acid (3T3-L1 cells): comparable activity
- Acute oral toxicity outcome (mice; oral, 2000 mg kg^−1): died
- Acute oral toxicity outcome (mice; oral, 5, 50, and 300 mg kg^−1): no adverse effects or fatality
- Wound contraction (%) (diabetic rats; High dose 150 mg kg^−1, oral, Day 3): 24.5 ± 0.48 %
- Wound contraction (%) (diabetic rats; High dose 150 mg kg^−1, oral, Day 7): 31.25 ± 0.39 %
- Wound contraction (%) (diabetic rats; High dose 150 mg kg^−1, oral, Day 11): 64.00 ± 0.44 %
- Wound contraction (%) (diabetic rats; Low dose 75 mg kg^−1, oral, Day 3): 18.25 ± 0.55 %
- Wound contraction (%) (diabetic rats; Low dose 75 mg kg^−1, oral, Day 7): 24.50 ± 0.30 %
- Wound contraction (%) (diabetic rats; Low dose 75 mg kg^−1, oral, Day 11): 41.5 ± 0.43 %
- Wound contraction (%) (diabetic rats; Low dose 75 mg kg^−1, oral, Day 15): 55.77 ± 0.42 %
- Wound healing in rats (diabetic rats; oral, diabetic rats): improved wound healing

Molecule: O=C(O)CNC(=O)c1nc(Cl)c2ccccc2c1O [FG-2216]
- IC50 [2]: 3.9 µM
- Fatal outcome [3]: one patient died of hepatic necrosis
- Liver enzyme test results [3]: aberrant liver enzyme test results

Molecule: c1ccc(-c2cc(-c3ccccc3)n(CN(c3ccccc3)c3ccccc3)n2)cc1 [CDPA, N-[(3,5-diphenylpyrazol-1-yl)methyl] -N-phenylaniline]
- IC50 [1]: 132 µg/mL (≈ 328 µM)

Molecule: c1ccc(-c2cc(-c3ccccc3)n(Cn3cccn3)n2)cc1 [CP, 3,5-Diphenyl-1-(pyrazole-1-ylmethyl) pyrazole]
- IC50 [1]: 111 µg/mL (≈ 371 µM)
- Activity compared to the positive control hyaluronic acid (3T3-L1 cells): comparable activity
